Assay results from different studies.
Each line is one published result; the experiments were not run side by side. Converted amounts (≈) assume the structure as drawn.

Structure (SMILES) | organism | test | test system | setting | quantity | value
[H]/N=C(/N)N[C@H]1[C@H](O)[C@@H](O)[C@H](O[C@@H]2O[C@@H](C)[C@](O)(C=O)[C@H]2O[C@@H]2O[C@@H](CO)[C@H](O)[C@@H](O)[C@@H]2NC)[C@@H](N/C(N)=N\[H])[C@@H]1O | Staphylococcus aureus | microbial growth, well diffusion | NCIM5021 | 1000 µg/mL | inhibition zone | 30 mm
CCCCNC(=O)c1ccc(NC(=O)Nc2ccc(Cl)c(C(F)(F)F)c2)cc1 | Staphylococcus aureus | microbial growth | NCTC8325 | 24 h | MIC | > 100 µM
O=C(O)CN1C(=O)/C(=C/c2ccc(-c3ccc(N(c4ccccc4)c4ccccc4)cc3)cc2)SC1=S | Staphylococcus aureus | microbial killing, broth dilution | ATCC25923 | – | MBC | 31.3 µg/mL (≈ 59.9 µM)
COc1ccc2nc(-n3nc(CC(C)C)c4c3-c3ccccc3C4=O)sc2c1 | Staphylococcus aureus | microbial growth, well diffusion | NCIM5021 | 250 µg/mL | inhibition zone | 12 mm
O=C(O)c1ccc(-n2cc(COc3cccc4cccnc34)nn2)cc1 | Escherichia coli | microbial growth, broth dilution | ATCC25922 | – | IC50 | 108 µg/mL (≈ 313 µM)
Cc1ccc2nc(-n3nc(C(C)C)c4c3-c3ccccc3C4=O)sc2c1 | Staphylococcus aureus | microbial growth, well diffusion | NCIM5021 | 125 µg/mL | inhibition zone | 12 mm
Cc1ccc(C(C)C)cc1OS(=O)(=O)c1cccs1 | Escherichia coli | microbial growth, broth dilution | ATCC25922 | – | IC50 | 149 µg/mL (≈ 503 µM)
COc1cc(Nc2ncc(F)c(Nc3ccc4c(n3)N(COP(=O)(O)O)C(=O)C(C)(C)O4)n2)cc(OC)c1OC | Staphylococcus aureus | microbial growth | NCTC8325 | – | MIC | > 30 µM
Cc1ccc2nc(-n3nc(CC(C)C)c4c3-c3ccccc3C4=O)sc2c1 | Staphylococcus aureus | microbial growth, well diffusion | NCIM5021 | 250 µg/mL | inhibition zone | 11 mm
O=C(Nc1ccccc1-c1ccc(F)c(F)c1)c1nccnc1C(F)(F)F | Alternaria solani | microbial growth | – | – | EC50 | 0.15 µg/mL (≈ 0.395 µM)
O=C1NC(=S)S/C1=C\c1ccc(-c2ccc(N(c3ccccc3)c3ccccc3)cc2)cc1 | Micrococcus luteus | microbial killing, broth dilution | ATCC10240 | – | MBC | 500 µg/mL (≈ 1080 µM)
Cc1cc(C(=O)NOCCO)c(Nc2ccc(I)cc2F)n(C)c1=O | Staphylococcus aureus | microbial growth | NCTC8325 | – | MIC | > 30 µM
O=C1NC(=S)N/C1=C\c1ccc(-c2ccc(N(c3ccccc3)c3ccccc3)cc2)c2ccccc12 | Staphylococcus aureus | microbial killing, broth dilution | ATCC6538 | – | MBC | > 1000 µg/mL
Cc1nn(-c2nc3ccc(Cl)cc3s2)c2c1C(=O)c1ccccc1-2 | Staphylococcus aureus | microbial growth, well diffusion | NCIM5021 | 1000 µg/mL | inhibition zone | 11 mm
O=C1C=C(OCc2cn(-c3ccc([N+](=O)[O-])cc3)nn2)C(=O)c2ccccc21 | Escherichia coli | microbial growth, broth dilution | ATCC25922 | – | IC50 | 396 µg/mL (≈ 1050 µM)
O=C1NC(=S)N/C1=C\c1c2ccccc2c(-c2ccc(N(c3ccccc3)c3ccccc3)cc2)c2ccccc12 | Micrococcus luteus | microbial killing, broth dilution | ATCC10240 | – | MBC | > 1000 µg/mL

Structure (SMILES) | organism | test | test system | setting | quantity | value
O=C(O)c1cn(C2CC2)c2cc(N3CCNCC3)c(F)cc2c1=O | Staphylococcus aureus | microbial growth | NCTC8325 | – | MIC | 0.75 µM (≈ 0.249 µg/mL)
O=C(O)CN1C(=O)/C(=C/c2c3ccccc3c(-c3ccc(N(c4ccccc4)c4ccccc4)cc3)c3ccccc23)SC1=S | Micrococcus luteus | microbial killing, broth dilution | ATCC10240 | – | MBC | 125 µg/mL (≈ 201 µM)
C=CC(=O)Nc1cc2c(Nc3ccc(F)c(Cl)c3)ncnc2cc1OCCCN1CCOCC1 | Staphylococcus aureus | microbial growth | NCTC8325 | – | MIC | > 30 µM
CCCCS(=O)(=O)Oc1cc(C(C)C)ccc1C | Escherichia coli | microbial growth, broth dilution | ATCC25922 | – | IC50 | 156 µg/mL (≈ 578 µM)
Cc1nn(-c2nc3ccc(Br)cc3s2)c2c1C(=O)c1ccccc1-2 | Staphylococcus aureus | microbial growth, well diffusion | NCIM5021 | 500 µg/mL | inhibition zone | 12 mm
O=C1NC(=S)S/C1=C\c1ccc(-c2ccc(N(c3ccccc3)c3ccccc3)cc2)c2ccccc12 | Micrococcus luteus | microbial killing, broth dilution | ATCC10240 | – | MBC | > 1000 µg/mL
CC(C)c1nn(-c2nc3ccc(Br)cc3s2)c2c1C(=O)c1ccccc1-2 | Staphylococcus aureus | microbial growth, well diffusion | NCIM5021 | 500 µg/mL | inhibition zone | 11 mm
Cc1ccc(C(=O)Nc2ccc(CN3CCN(C)CC3)c(C(F)(F)F)c2)cc1C#Cc1cnc2cccnn12 | Staphylococcus aureus | microbial growth | NCTC8325 | – | MIC | > 30 µM
O=C1NC(=S)N/C1=C\c1ccc(-c2ccc(N(c3ccccc3)c3ccccc3)cc2)cc1 | Staphylococcus aureus | microbial killing, broth dilution | ATCC43300 | – | MBC | > 1000 µg/mL
CC(C)Cc1nn(-c2nc3ccc(Cl)cc3s2)c2c1C(=O)c1ccccc1-2 | Staphylococcus aureus | microbial growth, well diffusion | NCIM5021 | 125 µg/mL | inhibition zone | 10 mm
COC(=O)Nc1ccc(-c2nc(N3CCOCC3)c3cnn(C4CCN(C(=O)OC)CC4)c3n2)cc1 | Staphylococcus aureus | microbial growth | NCTC8325 | – | MIC | > 30 µM
Cc1ccc(C(C)C)cc1OS(=O)(=O)c1ccccc1 | Escherichia coli | microbial growth, broth dilution | ATCC25922 | – | IC50 | 113 µg/mL
C#CCCC1(CCOC(=O)c2ccc(NC(=O)Nc3ccc(Cl)c(C(F)(F)F)c3)cc2)N=N1 | Staphylococcus aureus | microbial growth | NCTC8325 | – | MIC | 1 µM (≈ 0.479 µg/mL)
O=[N+]([O-])c1ccc(S(=O)(=O)Oc2cccc3cccnc23)cc1 | Escherichia coli | microbial growth, broth dilution | ATCC25922 | – | IC50 | 215 µg/mL (≈ 650 µM)
O=C(O)CN1C(=O)/C(=C/c2ccc(-c3ccc(N(c4ccccc4)c4ccccc4)cc3)cc2)NC1=S | Staphylococcus aureus | microbial killing, broth dilution | ATCC43300 | – | MBC | 3.9 µg/mL (≈ 7.71 µM)
